# From PubChem BioAssay
# Most compounds without a hit are left out; they make up all but 2.7% or so of the library.
# 14-3-3 Bad PPI – inhibitors of 14-3-3 zeta/Bad binding, primary screen, biochemical, TR-FRET, bovine 14-3-3 zeta. inhibition, % at 21.7 µM. 14-3-3 protein zeta/delta (Bos taurus), P63103. TR-FRET 14-3-3zeta/Dy647-pBad peptide displacement, 1 h. 0.71% of 220,000 active. AID 781, 2007;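 active = inhibition above about 70%, limit read from the data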;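 note: 0% = full 14-3-3 plus peptide FRET controls and 100% = background without 14-3-3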
# Target sequence (P63103 whole entry, looked up): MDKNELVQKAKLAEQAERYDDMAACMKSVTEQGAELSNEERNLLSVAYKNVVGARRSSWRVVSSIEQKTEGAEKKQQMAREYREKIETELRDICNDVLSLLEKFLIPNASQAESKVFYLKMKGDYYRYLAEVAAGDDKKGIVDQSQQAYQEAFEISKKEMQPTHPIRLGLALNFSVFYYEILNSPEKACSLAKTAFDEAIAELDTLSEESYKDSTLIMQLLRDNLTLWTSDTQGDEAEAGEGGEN
# Tb hexokinase – Trypanosoma brucei hexokinase 1 inhibitors, primary screen, biochemical, G6PDH-coupled NADH absorbance, MLSCN library | inhibition, % at 10 µM | recombinant TbHK1, G6PDH-coupled NADH A340 | AID 1430, 2008 | hexokinase 1 [Trypanosoma brucei] | 0.11% of 220,000 active;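 active = inhibition of 50% or more in the single-dose primary screen; inactive = inhibition below 50%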
# Hck Nef HTS – inhibitors of Nef-activated human Hck kinase, primary screen, biochemical, Z-Lyte FRET, 384-well, Hck-YEEI; Recombinant Hck-YEEI plus Nef, Z-Lyte FRET kinase assay; inhibition, % at 20 µM; 0.68% of 220,000 active;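 active = Hck-Nef kinase inhibition above about 50%, limit read from the data; inactive = inhibition below that limit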;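 note: 0% = DMSO with Hck plus Nef and 100% = Hck alone without Nef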
# Wee1 stabilizer – Wee1 degradation inhibitors, primary screen, cell-based, HeLa, Wee1K328M-luciferase, luminescence. reporter increase, % at 5 µM. AID 1321, 2008. Wee1-like protein kinase (Homo sapiens), P30291. HeLa Luc-Wee1K328M stability; 100% = proteasome inhibitor MG132 effect. 1.2% of 220,000 active;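 active = activation above the mean of all tested compounds plus 3 SD, set per screening run, cut at about 8.8% in these data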;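 note: cells exposed to compound for 20 h before luminescence read; 0% = DMSO alone and 100% = MG132 at 30 µM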
# MDM2 E3 inh – MDM2-luciferase reporter signal enhancers, primary screen, MDM2 E3 ligase inhibitor project, cell-based, luminescence, 1536-well; E3 ubiquitin-protein ligase Mdm2 (Homo sapiens), Q00987; cell-based MDM2 ubiquitination luciferase reporter, 2 h; 0 = plate control, 100 = twice control, blank-subtracted; 0.11% of 210,000 active; signal enhancement, % at 5 µM;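 active = signal enhancement of 30% or more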;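 note: luminescence tracks abundance of the self-degrading MDM2-luciferase fusion protein; higher signal means inhibition of MDM2 E3 ligase activity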
#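 Timing – 2 h compound exposure at 37 °C · Assay system – mammalian cells stably expressing self-ubiquitinating, self-degrading MDM2 E3–luciferase fusion · Amount – 2000 cells seeded into each well · Measure – % luminescence enhancement versus blank-corrected plate control mean · Measured by – SteadyLite luminescence, 15 min reagent step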
# Active calls of the source: *; · = no result given; + = active, no number; [ ] = another dose, or the depositor's remark.
SMILES,14-3-3 Bad PPI,Tb hexokinase,Hck Nef HTS,Wee1 stabilizer,MDM2 E3 inh
Cc1ccc2cc3c(N)c4c(C)ccc(C)c4nc3nc2c1,-9,5,26,-1,-11
O=C(c1cccc(Cl)c1)N1CCN(Cc2ccccc2F)CC1,84*,4,1,1,-13
O=c1cc(NCCO)c2ccccc2o1,10,-4,-6,1,-1
CCCCCC(=O)Nc1ccc(N2CCN(C(=O)c3ccccc3)CC2)cc1,82*,0,-6,-1,0
COC(=O)c1ccc(NC(=O)CNC(=O)C2CCCCC2)c(C)c1,-2,-5,0,10*,-10
Cc1cccc(OCc2nnc(SCC(=O)NCCc3ccccc3)o2)c1,-4,-1,0,0,-21
CCOC(=O)c1cnn(-c2ncnc3c2cnn3Cc2ccccc2)c1N,·,-6,2,7,·
CSc1nc(=O)n2cccc(C)c2n1,97*[fluorescence artefact?],-30,3,-1,-6
CNS(=O)(=O)c1cccc(C(=O)Nc2cccnc2)c1,0,-1,4,11*,-15
CCOC(=O)C1(CCCc2ccccc2)CCN(C(=O)CCC2=NNC(=O)CC2)CC1,-9,4,-10,11*,-11
CCCCCCc1cc2cc(S(=O)(=O)c3ccc(F)c(Cl)c3)c(=O)oc2cc1O,12,-2,55*,-3,-13
COc1ccc(C(=O)c2nccc3ccccc23)cc1,-10,-8,-1,10*,-5
O=C1CCC(=O)N1CN(C(=O)c1ccco1)c1ccc(Cl)c(Cl)c1,-5,-10,0,2,-17
COc1cc2c(C)nc3onc(-c4ccccc4)c3c2cc1OC,3,-9,3,1,10
Cc1ccc(NC(=O)CCC(=O)N/N=C/c2cccs2)cc1C,-3,-3,3,0,-14
CCn1c(C)nc2cc(C(=O)n3cc(C(=O)c4ccccc4O)cn3)ccc21,-3,-5,89*,-1,-10
Cc1ccccc1NC(=O)c1c(C)[nH]c(=S)c(C#N)c1-c1ccc(Cl)cc1,-8,-10,-2,-2,-6
O=C(Cc1ccccc1[N+](=O)[O-])NCc1ccc(Cl)cc1Cl,2,7,-1,9.4*,-15
COC(=O)c1ccc2c(c1)N(Cc1nc(-c3cccc(C)c3)oc1C)C(=O)C1CCCN21 (stereo not given),33,-12,4,-1,-1
COc1ccccc1NC(=O)N1CCCC1C(=O)Nc1nnc(C(C)C)s1 (stereo not given),78*[fluorescence artefact?],9,0,0,-17
Cc1ccc(S(=O)(=O)N2CCC(=O)N(C(COCc3ccc(C(F)(F)F)cc3)Cc3ccccc3)CC2)cc1 (stereo not given),82*,14,-4,-2,·
CN(C)S(=O)(=O)N1CCN(S(=O)(=O)N2CCOCC2)CC1,1,19,57*,0,-11
COc1cc(SC)ccc1C(=O)NCCOc1ccc(F)cc1,-14,32,3,10*,-17
COc1c(Cl)cc(Br)c(OC)c1C(=O)NC(=O)Nc1nc(C)cc(C)n1,-1,1,11,2,-13
O=C(O)c1ccc2c(c1)C(=O)N(c1nccs1)C2=O,-1,-2,-23,-3,-14
COc1ccc(NC2=NC(=S)N(c3ccccc3C)C23CCCCC3)cc1,-12,-1,-14,3,-17
C=CCn1c(SCC(=O)c2[nH]c(C)c(C(=O)OC)c2C)nc2scc(-c3ccc(OC)c(OC)c3)c2c1=O,96*,-19,43,-4,-12
CCOc1cc(C)c(Cl)cc1S(=O)(=O)NCCOC,13,-1,4,9.5*,0
